Measured values as given in ChEMBL document CHEMBL1152389, “A novel and efficient synthesis of highly oxidized lignans by a methyltrioxorhenium/hydrogen peroxide catalytic system. Studies on their apoptogenic and antioxidant activity” (Bioorg Med Chem, 2009).
Calls of active or inactive are those of the source. The calls are words filed in the database; no cut-off is given here.

Columns and labels:
Format in all cases: functional, cell-based
[1] = system: E2R; test: Induction of apoptosis in human E2R cells expressing EBV assessed as condensed and fragmented nuclei at 25 to 100 uM after 18 hrs by epifluorescent microscopy
How it was run: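 BL41-derived E2R cells (EBV-positive, apoptosis-resistant) grown in RPMI with 4 mM L-glutamine and 10% FCS at 37 °C, 5% CO2. Seeded at 3 × 10^5 cells/mL and exposed to compounds in DMSO (≤0.5% v/v) for 18 h. Cells fixed in 4% p-formaldehyde and stained with DAPI (0.2 µg/mL). Condensed/fragmented nuclei scored in ≥500 cells from random fields by epifluorescence microscopy.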

[2] = system: E2R; test: Antioxidant activity in human E2R cells assessed as intracellular peroxide level at 25 to 100 uM after 1 hr by flow cytometry in presence of DCFH-DA
How it was run: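 E2R cells (EBV-positive, apoptosis-resistant isogenic Burkitt line) in RPMI with 4 mM L-glutamine, 10% FCS, 37 °C, 5% CO2. Compounds in DMSO (0.2%) for 1 h in RPMI, then 10 µM DCFH-DA for 20 min at 37 °C. Flow cytometry, excitation 488 nm, emission 533 nm (FL-1), 10,000 events per sample.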

[3] = system: BL-41; test: Induction of apoptosis in human EBV deficient BL41 cells assessed as condensed and fragmented nuclei at 25 to 100 uM after 18 hrs by epifluorescent microscopy
How it was run: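 BL41 (EBV-negative Burkitt lymphoma) cells in RPMI with 4 mM L-glutamine, 10% FCS at 37 °C, 5% CO2. Seeded at 3 × 10^5 cells/mL and exposed 18 h to compounds in DMSO (≤0.5% v/v). Cells fixed in 4% p-formaldehyde, stained with DAPI 0.2 µg/mL. At least 500 cells in random fields scored by epifluorescence for condensed/fragmented nuclei.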

COc1cc(C(=O)[C@H]2COC(=O)[C@@H]2C(O)c2ccc(O)c(OC)c2)ccc1O (stereo partly specified) was tested, and the Activity [1] was “Active”.
In the case of COc1cc([C@H]2c3cc(O)c(OC)cc3C[C@H]3C(=O)OC[C@H]23)ccc1O, the Activity [1] is reported as “inactive”, the Activity [2] is reported as “Active” and the Activity [3] is reported as “inactive”.
COc1cc(C[C@H]2C(=O)OC[C@@H]2[C@H](O)c2ccc(O)c(OC)c2)ccc1O was tested, and the Activity [1] was “inactive” and the Activity [3] was “inactive”.
For COc1cc([C@H]2c3cc(O)c(OC)cc3C[C@H]3COC[C@@H]32)ccc1O, the Activity [1] was “Active”, the Activity [2] was “inactive” and the Activity [3] was “Active”.
For COc1cc(C[C@H]2COC(=O)[C@@H]2Cc2ccc(O)c(OC)c2)ccc1O, the Activity [1] was “Active”, the Activity [2] was “Active” and the Activity [3] was “Active”.
For COc1cc([C@H]2c3cc(O)c(OC)cc3C[C@@H](CO)[C@@H]2CO)ccc1O, the Activity [1] was “inactive” and the Activity [3] was “inactive”.
With COc1cc(C[C@H]2COC(=O)[C@@H]2C(O)c2ccc(O)c(OC)c2)ccc1O (stereo partly specified) the Activity [1] was “inactive” and the Activity [3] was “inactive”.
With COc1cc(C[C@H]2C(=O)OC[C@@H]2Cc2ccc(O)c(O)c2)ccc1O the Activity [2] was “Active”.
For COc1cc(C[C@H]2CO[C@H](c3ccc(O)c(OC)c3)[C@H]2CO)ccc1O, the Activity [1] was “inactive” and the Activity [3] was “inactive”.
With COc1cc(/C=C2\C(=O)OC[C@@H]2C(=O)c2ccc(O)c(OC)c2)ccc1O the Activity [1] was “Active”.
COc1cc2c(cc1O)[C@H](c1ccc(O)c(O)c1)[C@H]1COC[C@@H]1C2 was tested, and the Activity [2] was “inactive”.
